Experiments:
[1] = target: T1, Proto-oncogene tyrosine-protein kinase Src (Homo sapiens, UniProt P12931); assay: Inhibition of Src at 10 uM
Method in brief: (§1)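 Wells were precoated with 20 μg/mL poly(Glu,Tyr)4:1 substrate, then given an 8 μM ATP solution (added concentration) and compound. Purified EGFR or Src in kinase buffer ran for 60 min at 37 °C, in triplicate, with 0.1% DMSO as negative control. Phosphotyrosine was detected with PY99, HRP anti-mouse IgG and o-phenylenediamine/H2O2 at A490. Inhibition % = [1 − A490/A490 control] × 100, and IC50 was taken from inhibition curves.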

[2] = target: Epidermal growth factor receptor (Homo sapiens) (UniProt P00533); assay: Inhibition of EGFR at 10 uM; method in brief: as §1
Sequence of Epidermal growth factor receptor (Homo sapiens) (P00533 whole entry): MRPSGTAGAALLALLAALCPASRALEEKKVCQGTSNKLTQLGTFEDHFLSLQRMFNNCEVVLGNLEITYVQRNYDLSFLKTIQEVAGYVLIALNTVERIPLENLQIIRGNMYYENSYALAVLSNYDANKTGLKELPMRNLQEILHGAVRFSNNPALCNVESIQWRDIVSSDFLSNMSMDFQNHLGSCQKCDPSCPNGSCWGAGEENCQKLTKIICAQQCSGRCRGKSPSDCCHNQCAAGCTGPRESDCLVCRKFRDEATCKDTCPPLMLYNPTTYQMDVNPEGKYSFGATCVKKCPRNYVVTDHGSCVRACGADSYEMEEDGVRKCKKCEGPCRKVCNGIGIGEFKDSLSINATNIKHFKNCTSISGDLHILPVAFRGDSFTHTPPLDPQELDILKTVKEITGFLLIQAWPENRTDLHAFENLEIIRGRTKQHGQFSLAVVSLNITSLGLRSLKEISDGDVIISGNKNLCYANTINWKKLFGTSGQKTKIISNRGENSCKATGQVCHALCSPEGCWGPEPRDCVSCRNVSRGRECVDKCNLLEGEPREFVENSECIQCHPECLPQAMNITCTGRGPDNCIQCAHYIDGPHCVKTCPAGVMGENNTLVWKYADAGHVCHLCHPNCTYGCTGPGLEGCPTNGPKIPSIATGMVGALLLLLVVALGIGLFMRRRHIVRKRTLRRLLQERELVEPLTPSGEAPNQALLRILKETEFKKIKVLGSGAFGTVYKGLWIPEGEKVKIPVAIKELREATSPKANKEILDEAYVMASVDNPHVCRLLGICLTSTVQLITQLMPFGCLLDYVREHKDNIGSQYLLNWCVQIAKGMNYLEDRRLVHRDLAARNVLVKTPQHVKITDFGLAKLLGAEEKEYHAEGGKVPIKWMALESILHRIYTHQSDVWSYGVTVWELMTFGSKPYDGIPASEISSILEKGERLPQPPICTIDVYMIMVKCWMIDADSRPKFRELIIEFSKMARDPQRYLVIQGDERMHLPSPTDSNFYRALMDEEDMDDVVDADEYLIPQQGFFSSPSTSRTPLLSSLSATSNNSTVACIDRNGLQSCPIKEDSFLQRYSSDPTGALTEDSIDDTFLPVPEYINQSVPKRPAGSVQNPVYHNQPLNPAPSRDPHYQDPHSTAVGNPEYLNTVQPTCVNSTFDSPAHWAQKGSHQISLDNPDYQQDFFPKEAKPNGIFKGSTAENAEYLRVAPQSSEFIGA

[3] = target: T1, Proto-oncogene tyrosine-protein kinase Src; assay: Inhibition of Src; method in brief: as §1

T1 sequence (P12931 2-536 limits assumed): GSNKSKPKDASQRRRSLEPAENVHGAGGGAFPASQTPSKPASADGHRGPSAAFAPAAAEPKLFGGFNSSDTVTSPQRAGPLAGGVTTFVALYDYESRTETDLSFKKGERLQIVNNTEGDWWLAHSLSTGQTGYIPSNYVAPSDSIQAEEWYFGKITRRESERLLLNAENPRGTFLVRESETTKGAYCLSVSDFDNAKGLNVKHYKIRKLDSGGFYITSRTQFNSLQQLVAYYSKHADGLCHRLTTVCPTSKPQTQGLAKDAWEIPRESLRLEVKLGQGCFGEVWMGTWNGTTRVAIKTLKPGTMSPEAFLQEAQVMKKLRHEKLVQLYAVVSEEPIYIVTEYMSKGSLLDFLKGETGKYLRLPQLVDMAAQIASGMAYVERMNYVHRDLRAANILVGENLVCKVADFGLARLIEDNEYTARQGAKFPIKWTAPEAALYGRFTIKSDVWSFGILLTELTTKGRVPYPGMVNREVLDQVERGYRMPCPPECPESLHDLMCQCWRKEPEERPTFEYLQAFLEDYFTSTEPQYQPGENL

Row | Structure (SMILES) | inhibition [1] [%] | inhibition [2] [%] | IC50 [3] [µM]
1 | CC(C)[C@@H](NC(=O)OC(C)(C)C)C(=O)Oc1c(-c2ccc(O)c(O)c2)oc2cc(O)cc(O)c2c1=O | 40.7 | 22.3 | –
2 | CC(C)(C)OC(=O)N[C@@H](Cc1ccccc1)C(=O)Oc1c(-c2ccc(O)c(O)c2)oc2cc(O)cc(O)c2c1=O | 40.9 | 35.9 | –
3 | CC(C)[C@H](NC(=O)OC(C)(C)C)C(=O)Oc1c(-c2ccc(O)c(O)c2)oc2cc(O)cc(O)c2c1=O | 52.5 | 21 | 7.4
4 | CC(C)(C)n1nc(-c2ccc(Cl)cc2)c2c(N)ncnc21 | 99 | – | –
5 | C[C@H](NC(=O)OC(C)(C)C)C(=O)Oc1c(-c2ccc(O)c(O)c2)oc2cc(O)cc(O)c2c1=O | 51.4 | 35.9 | 6.5
6 | CC(C)(C)OC(=O)N[C@@H](Cc1c[nH]c2ccccc12)C(=O)Oc1c(-c2ccc(O)c(O)c2)oc2cc(O)cc(O)c2c1=O | 44.4 | 15.6 | –
7 | CC(C)C[C@H](NC(=O)OC(C)(C)C)C(=O)Oc1c(-c2ccc(O)c(O)c2)oc2cc(O)cc(O)c2c1=O | 55.4 | 30.4 | 4.2
8 | CC(C)(C)OC(=O)NCC(=O)Oc1c(-c2ccc(O)c(O)c2)oc2cc(O)cc(O)c2c1=O | 76.2 | 43.2 | 3.3
9 | O=c1c(O)c(-c2ccc(O)c(O)c2)oc2cc(O)cc(O)c12 [QUERCETIN] | – | – | 15
10 | CC(=O)N1CCC[C@H]1C(=O)Oc1c(-c2ccc(O)c(O)c2)oc2cc(O)cc(O)c2c1=O | 24.3 | 21 | –
11 | CC(=O)N[C@@H](Cc1ccccc1)C(=O)Oc1c(-c2ccc(O)c(O)c2)oc2cc(O)cc(O)c2c1=O | 60.5 | 20.9 | 5.9
12 | CC(C)(C)OC(=O)N[C@@H](CC(N)=O)C(=O)Oc1c(-c2ccc(O)c(O)c2)oc2cc(O)cc(O)c2c1=O | 50.8 | 23.8 | 9.9
13 | CC(C)C[C@@H](NC(=O)OC(C)(C)C)C(=O)Oc1c(-c2ccc(O)c(O)c2)oc2cc(O)cc(O)c2c1=O | 44.5 | 29.2 | –
14 | COc1cc2ncnc(Nc3ccc(OCc4ccccc4)cc3)c2cc1OC | – | 97.2 | –
15 | C[C@H](O)[C@@H](NC(=O)OC(C)(C)C)C(=O)Oc1c(-c2ccc(O)c(O)c2)oc2cc(O)cc(O)c2c1=O | 71 | 34.6 | 4.9
16 | CC(=O)N[C@@H](CC(C)C)C(=O)Oc1c(-c2ccc(O)c(O)c2)oc2cc(O)cc(O)c2c1=O | 39 | 25.9 | –
17 | C[C@@H](O)[C@H](NC(=O)OC(C)(C)C)C(=O)Oc1c(-c2ccc(O)c(O)c2)oc2cc(O)cc(O)c2c1=O | 76.1 | 36.8 | 3.5
18 | CC(C)(C)OC(=O)N1CCC[C@H]1C(=O)Oc1c(-c2ccc(O)c(O)c2)oc2cc(O)cc(O)c2c1=O | 27.7 | 19.3 | –

Source: ChEMBL document CHEMBL1158361, “Discovering novel quercetin-3-O-amino acid-esters as a new class of Src tyrosine kinase inhibitors” (Eur J Med Chem, 2009)
